Experimental data taken from ChEMBL document CHEMBL1129338, “Inhibitors of acyl-CoA:cholesterol O-acyltransferase. synthesis and pharmacological activity of (+/-)-2-dodecyl-alpha-phenyl-N-(2,4,6-trimethoxyphenyl)-2H-tetrazole-5- acetamide and structurally related tetrazole amide derivatives” (J Med Chem, 1996).

Key:
[1] = target: T1, Sterol O-acyltransferase 1 (Rattus norvegicus, UniProt O70536); assay: In vitro inhibitory activity against acyl coenzyme A:cholesterol acyltransferase 1 of liver microsomes isolated from cholesterol-fed rats.
T1 sequence (O70536 whole entry): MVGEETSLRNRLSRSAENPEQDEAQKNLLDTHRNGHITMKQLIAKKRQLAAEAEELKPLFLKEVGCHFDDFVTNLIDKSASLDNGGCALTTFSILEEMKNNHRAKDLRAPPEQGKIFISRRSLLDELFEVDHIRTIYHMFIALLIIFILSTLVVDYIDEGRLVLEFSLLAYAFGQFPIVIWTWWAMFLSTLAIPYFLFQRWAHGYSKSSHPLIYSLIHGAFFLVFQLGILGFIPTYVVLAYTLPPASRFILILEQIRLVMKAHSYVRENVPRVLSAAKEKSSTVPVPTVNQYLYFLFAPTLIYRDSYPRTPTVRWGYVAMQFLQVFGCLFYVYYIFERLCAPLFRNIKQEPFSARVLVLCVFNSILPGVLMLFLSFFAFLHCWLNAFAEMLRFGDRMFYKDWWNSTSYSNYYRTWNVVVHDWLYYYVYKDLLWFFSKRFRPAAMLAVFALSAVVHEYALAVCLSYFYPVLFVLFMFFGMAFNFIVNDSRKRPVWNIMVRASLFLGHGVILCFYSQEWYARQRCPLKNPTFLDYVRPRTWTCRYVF
Summary of the method: (§1)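 ACAT inhibition was measured in hepatic microsomes isolated from cholesterol-fed rats. Each determination was run in triplicate, and IC50 was reported.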

[2] = target: T2, Sterol O-acyltransferase 1 (Mus musculus) (UniProt Q61263); assay: In vitro inhibitory activity against acyl coenzyme A:cholesterol acyltransferase 1 in cell culture assay using murine IC-21 macrophages at 0.1 uM
T2 sequence (whole entry): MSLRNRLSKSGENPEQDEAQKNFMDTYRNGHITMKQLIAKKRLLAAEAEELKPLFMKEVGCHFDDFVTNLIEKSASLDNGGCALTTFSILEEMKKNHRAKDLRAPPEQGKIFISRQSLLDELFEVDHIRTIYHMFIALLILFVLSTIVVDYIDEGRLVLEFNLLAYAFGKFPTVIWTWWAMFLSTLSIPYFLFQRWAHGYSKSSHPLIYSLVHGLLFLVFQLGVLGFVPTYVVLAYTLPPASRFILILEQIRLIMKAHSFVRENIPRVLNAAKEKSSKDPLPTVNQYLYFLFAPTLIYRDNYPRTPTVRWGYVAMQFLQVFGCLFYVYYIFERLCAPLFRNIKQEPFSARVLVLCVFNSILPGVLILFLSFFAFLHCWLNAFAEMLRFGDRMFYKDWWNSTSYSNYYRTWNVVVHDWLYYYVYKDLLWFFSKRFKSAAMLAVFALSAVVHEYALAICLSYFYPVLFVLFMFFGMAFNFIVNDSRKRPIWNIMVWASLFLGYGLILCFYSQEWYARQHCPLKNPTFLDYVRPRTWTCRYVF
Summary of the method: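 IC-21 mouse macrophages were preincubated 16 h in serum-free DMEM with 20 µM albumin and phosphatidylserine/cholesterol vesicles. The vesicles were sonicated in 150 mM NaCl, 5 mM MOPS, 1 mM EDTA, pH 7.4, and filter-sterilized. Medium was then replaced with serum-free DMEM containing the compound in DMSO at 0.1 µM. Percent inhibition was read, with cell protein measured by the Lowry method.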

Oryctolagus cuniculus [3] = assay: Oral bioactivity expressed as %inhibition after 4 hours of drug administration (dose 50 mg/kg) in rabbit bioassay; format: functional
Summary of the method: (§2)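 Plasma was taken before dosing and at 1, 2 and 4 h. Plasma (0.2 mL) was hexane-extracted, dried and redissolved in chloroform/methanol 2:1. It was then tested for ACAT inhibition in the liver microsomal assay alongside spiked standards and a 2.5 µM CI-976 reference.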

Rattus norvegicus [4] = assay: Percent change in High Density Lipoproteins (HDL) in Chronic Cholesterol -Fed rat model at a dose 30 mg/kg; format: functional
Summary of the method: (§3)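 Rats ate a high-fat, high-cholesterol diet for 14 days. During the second week they received the test compound daily by gavage at 30 mg/kg, in a carboxymethylcellulose/Tween-20 aqueous vehicle. Plasma lipids (total cholesterol, HDL-C, non-HDL-C) were read as percent change.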

Rattus norvegicus [5] = assay: Percent change in total cholesterol (TC) in cholic acid (0.5%)-, cholesterol (1.5%) -, and peanut oil (5.5%)- fed rats at a dose 30 mg/kg.; format: functional
Rattus norvegicus [6] = assay: Change in total cholesterol in Chronic Cholesterol-Fed rat model at dose 30 mg/kg; format: functional; summary of the method: as §3
Rattus norvegicus [7] = assay: Percent change in non High Density Lipoproteins (HDL) in Chronic Cholesterol -Fed rat model at a dose 30 mg/kg
Rattus norvegicus [8] = assay: Percent change in total cholesterol (TC) in cholic acid (0.5%) - cholesterol (1.5% - peanut oil (5.5%) - fed rats at a dose 30 mg/kg; format: functional
Oryctolagus cuniculus [9] = assay: % change in total cholesterol(TC) versus progression control (PC) with out drug intervention in chronic cholesterol-fed rabbit model at a dose of 25 mg/kg; format: functional
Summary of the method: (§4)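 Male New Zealand rabbits (1-1.5 kg) were meal-fed 50 g/day of chow with 0.5% cholesterol, 3% coconut oil and 3% peanut oil. After 1 week, compound was added to the diet for 2 weeks at 5 or 25 mg/kg. Plasma total cholesterol came from cardiac blood of fasted animals after nitrogen asphyxiation. It was compared with cholesterol-fed progression controls or with T0, the start of drug intervention, when plasma cholesterol was taken 24 h after the drug meal.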

Oryctolagus cuniculus [10] = assay: Dose response in cholesterol fed rabbit after oral administration; format: functional
Summary of the method: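 Cholesterol-fed rabbit model with oral dosing across a dose series, 8 animals per dose. Plasma cholesterol reduction was averaged at each dose. ED50, the dose lowering plasma total cholesterol 50%, was calculated from these mean responses with the median-effect equation.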

Oryctolagus cuniculus [11] = assay: Percent change in total cholesterol(TC) versus (T0)- at which drug intervention begins at a dose of 25 mg/kg in the chronic cholesterol-fed rabbit model; format: functional; summary of the method: as §4
Oryctolagus cuniculus [12] = assay: Oral bioactivity expressed as %inhibition after 4 hours of drug administration (dose 25 mg/kg) in rabbit bioassay; format: functional; summary of the method: as §2
Oryctolagus cuniculus [13] = assay: % change in total cholesterol(TC) versus progression control (PC) with out drug intervention in chronic cholesterol-fed rabbit model at a dose of 5 mg/kg; format: functional; summary of the method: as §4
Rattus norvegicus [14] = assay: In vitro percent decrease in cholesterol activity at 30 mg/kg in acute rat screen; format: functional; conditions: in the assay text read “In vivo” for “In vitro”
Summary of the method: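 Rats received a single gavage dose of 30 mg/kg, suspended in carboxymethylcellulose/Tween-20 in water, followed by one high-fat, high-cholesterol meal. The read-out was inhibition of the overnight rise in plasma total cholesterol, as percent change.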

[15] = target: Sterol O-acyltransferase 1 (Mus musculus) (UniProt Q61263); assay: Percent change of compound against Acyl coenzyme A:cholesterol acyltransferase 1 in cell culture assay using murine IC-21 macrophages at 0.1(uM)
[16] = target: T1, Sterol O-acyltransferase 1; assay: Inhibitory concentration against Acyl coenzyme A:cholesterol acyltransferase 1 from rat liver; summary of the method: as §1
[17] = target: T3, Acyl-CoA:cholesterol acyltransferase (Oryctolagus cuniculus, UniProt Q95214); assay: Inhibitory concentration against Acyl coenzyme A:cholesterol acyltransferase 1 from rabbit intestine
T3 sequence (Q95214 whole entry): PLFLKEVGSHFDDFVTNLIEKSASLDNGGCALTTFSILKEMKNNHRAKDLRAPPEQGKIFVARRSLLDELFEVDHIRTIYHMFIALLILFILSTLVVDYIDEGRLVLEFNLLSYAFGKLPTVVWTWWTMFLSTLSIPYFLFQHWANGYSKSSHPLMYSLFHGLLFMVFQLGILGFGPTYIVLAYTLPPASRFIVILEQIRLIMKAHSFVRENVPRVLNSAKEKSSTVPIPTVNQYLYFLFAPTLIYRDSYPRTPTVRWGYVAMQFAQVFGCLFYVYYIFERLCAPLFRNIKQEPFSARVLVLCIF

Rattus norvegicus [18] = assay: % change in total cholesterol in Chronic Cholesterol-Fed rat model at dose 30 mg/kg; format: functional; summary of the method: as §3
Rattus norvegicus [19] = assay: Effective dose to lower nonHDL-C in a cholesterol fed rat model in vivo; format: functional
[20] = tested on: Acyl-CoA:cholesterol acyltransferase (Rattus norvegicus); assay: Ability to reduce cholesterol absorption, i.e. the appearance of lymph cholesteryl ester at a dose of 10 mg/kg
Oryctolagus cuniculus [21] = assay: Change in total cholesterol(TC) versus (T0)- at which drug intervention begins at a dose of 5 mg/kg in chronic cholesterol-fed rabbit model; format: functional; summary of the method: as §4
Oryctolagus cuniculus [22] = assay: Change in total cholesterol(TC) versus progression control (PC) with out drug intervention in chronic cholesterol-fed rabbit model at a dose of 25 mg/kg; format: functional; summary of the method: as §4
Oryctolagus cuniculus [23] = assay: Change in total cholesterol(TC) versus progression control (PC) with out drug intervention in chronic cholesterol-fed rabbit model at a dose of 5 mg/kg; format: functional; summary of the method: as §4
[24] = target: T4, Acyl-CoA:cholesterol acyltransferase (Oryctolagus cuniculus) (UniProt Q95214); conditions: 25 mg/kg
T4 sequence (whole entry): T3 sequence (Q95214 whole entry)

[25] = target: T4, Acyl-CoA:cholesterol acyltransferase (Oryctolagus cuniculus); conditions: at 25 mg/kg
Oryctolagus cuniculus [26] = assay: % change in total cholesterol(TC) versus (T0)- at which drug intervention begins at a dose of 5 mg/kg in chronic cholesterol-fed rabbit model; format: functional; summary of the method: as §4

Structure (SMILES) | IC50 [1] [µM] | inhibition [2] [%] | inhibition in vivo at 50 mg/kg (Oryctolagus cuniculus [3]) [%] | Change (Rattus norvegicus [4]) [%] | Change (Rattus norvegicus [5]) [%] | Change (Rattus norvegicus [6]) [%] | Change (Rattus norvegicus [7]) [%] | Change (Oryctolagus cuniculus [9]) [%] | ED50 (Oryctolagus cuniculus [10]) [mg/kg] | Change (Oryctolagus cuniculus [11]) [%] | inhibition in vivo at 25 mg/kg (Oryctolagus cuniculus [12]) [%] | Change (Oryctolagus cuniculus [13]) [%] | Decrease (Rattus norvegicus [14]) [%] | further results
C=CCCCCCCCCCn1nnc(C(C(=O)Nc2c(OC)cc(OC)cc2OC)c2ccccc2)n1 (stereo not drawn) | 0.054 | 54 | 26 | 102 | <56 | <72 | <77 |  |  |  |  |  |  | 
CCCCCCCCCCCCn1nnc(C(C)C(=O)Nc2c(OC)cc(OC)cc2OC)n1 (stereo not drawn) | 0.031 | 49 |  |  |  |  |  |  |  |  |  |  |  | Change (Rattus norvegicus [8]): <55%
CCCCCCCCCCCCn1nnc(C(C(=O)Nc2c(C(C)C)cccc2C(C)C)c2ccccc2)n1 (stereo not drawn) |  | 47 |  | 27 | <66 | <38 | <40 | <73 | 1.2 | <43 | 96 | <61 | 66 | 
CCCCCCCCCCCCn1nnc(C(=O)Nc2c(OC)cc(OC)cc2OC)n1 | 35.6 |  |  |  |  |  |  |  |  |  |  |  |  | Change [15]: 21%
CCCCCCCCCCCCn1nnc(C(C(=O)Nc2c(OC)cc(OC)cc2OC)c2ccccc2)n1 (stereo not drawn) | 0.023 | 40 | 4 | 83 | <63 |  | <68 | <78 | 0.1 | <38 | 0 | <71 |  | IC50 [16]: 0.023 µM; IC50 [17]: 0.008 µM; Change (Rattus norvegicus [18]): <60%; ED50 (Rattus norvegicus [19]): 6.4 mg/kg; Reduction [20]: 79%
C=CCCCCCCCCCCn1nnc(C(C(=O)Nc2c(OC)cc(OC)cc2OC)c2ccccc2)n1 (stereo not drawn) | 0.025 | 37 | 37 | 98 | <63 | <52 | <58 |  |  |  |  |  |  | 
CCCCCCCCCCC(C)(C)C(=O)Nc1c(OC)cc(OC)cc1OC [CL-976] |  |  |  |  |  |  |  |  | 21.8 |  |  |  |  | Change (Oryctolagus cuniculus [21]): 96%; Change (Oryctolagus cuniculus [22]): <54%; Change (Oryctolagus cuniculus [23]): <28%; ED50 (Rattus norvegicus [19]): 19 mg/kg; Change [24]: 19%; inhibition [25]: 45%
CCCCCCCCCCCCc1nnn(C(C(=O)Nc2c(C(C)C)cccc2C(C)C)c2ccccc2)n1 (stereo not drawn) | 0.015 | 67 |  | 50 | <77 |  |  | <68 |  | <20 | 91 | <55 | 77 | Change (Oryctolagus cuniculus [26]): 18%
CCCCCCCCCCCCc1nnn(C(C(=O)Nc2c(OC)cc(OC)cc2OC)c2ccccc2)n1 (stereo not drawn) | 0.021 | 52 |  |  | <65 |  |  | <68 |  |  | 0 | <63 | 65 | Change (Oryctolagus cuniculus [26]): <11%
CCCCCCCCCCCCn1nnc(C(Cc2ccccc2)C(=O)Nc2c(OC)cc(OC)cc2OC)n1 (stereo not drawn) | 0.049 | 77 |  | 27 | <73 |  | <50 |  |  |  | 0 |  |  | Change (Rattus norvegicus [18]): <48%
